According to paper PMC4532391 (Biochemistry, 2015):
No end group written: not given here.

Columns and labels:
[1] = system: macrophages isolated from αMβ2-deficient mice; experiment: Transwell migration of thioglycolate-elicited peritoneal macrophages; assay type: cell-based; settings: 90 min, LL-37 1 μg/mL, fMLP 100 nM
Procedure, shortened: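 Thioglycolate-elicited peritoneal monocyte/macrophages from wild-type and αMβ2-deficient mice, purified by anti-F4/80-PE selection. Placed in Transwell inserts with chemoattractant below: LL-37 1 μg/mL or fMLP 100 nM. Allowed to migrate 90 min.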

αMI-domain [2] = target: T1, αMI-domain (Homo sapiens, UniProt P11215); assay type: binding
αMI-domain [3] = target: T1, αMI-domain; settings: covalently coupled to the cellulose membrane; cited from earlier work
αMβ2 on neutrophils = experiment: Flow cytometry of the activation-dependent CBRM1/5 epitope on neutrophils; assay type: cell-based, human
Procedure, shortened: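 Human blood neutrophils, isolated sterilely, at 10^6 per 0.1 mL in HBSS/0.1% BSA. Exposed 5 min at 22 °C to LL-37 (0.5–10 μg/mL) or fMLP (200 nM). Then Alexa 488-conjugated activation-dependent mAb CBRM1/5, 30 min on ice. Epitope-positive cells counted by flow cytometry. Some samples pretreated with NIF (1 μg/mL) before LL-37 at 4 or 10 μg/mL.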

U937 monocytic cells = experiment: Chemotaxis of U937 cells towards an agarose drop on coverslips; assay type: cell-based, human; settings: agarose gel with 15 μg/mL LL-37; 2 h at 37 °C
Procedure, shortened: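 U937 cells on 22 × 22 mm coverslips. A 10 μL drop of 1% agarose in HBSS, with LL-37 at 15 μg/mL final, sits ~1.5 mm from one corner; a control agarose drop sits in the opposite corner; both polymerise 5 min. Coverslips are submerged in RPMI 1640/10% FBS. 5 × 10^4 cells are loaded centrally, then 2 h at 37 °C, 5% CO2. Migration photographed at 2 mm intervals (20× objective); blocking variant uses anti-αM mAb 44a.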

[4] = system: αMβ2-expressing HEK293 cells; experiment: Transwell migration of αMβ2-expressing HEK293 cells; assay type: cell-based; settings: concentration-dependent, 16 h at 37 °C
Procedure, shortened: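 Transwell, 5 μm pores: 3 × 10^5 αMβ2-HEK293 cells in the upper chamber, LL-37 (0.1–2 μg/mL) below, 16 h at 37 °C. Cells on the filter underside are fixed with paraformaldehyde, hematoxylin-stained and counted (mean cells/view ± standard error, ≥3 experiments). Blocking: 15 min pretreatment with 20 μg/mL anti-αM 44a, anti-β2 IB4 or non-inhibitory OKM1, LL-37 at 0.5 μg/mL. Medium-alone control.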

T1 sequence (P11215 139-331): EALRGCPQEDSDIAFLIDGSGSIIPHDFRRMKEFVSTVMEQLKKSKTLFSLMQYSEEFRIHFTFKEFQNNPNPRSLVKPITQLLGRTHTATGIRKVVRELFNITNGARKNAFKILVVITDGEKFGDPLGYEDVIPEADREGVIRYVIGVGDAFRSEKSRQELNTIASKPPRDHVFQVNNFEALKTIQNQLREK

Compound | IC50 (αMI-domain [2]) [µM] | other results
fMLP | – | migration of macrophages from αMβ2-deficient mice [1]: migrated
SVNKYRGTAGNA [SVNKYRGTAGNA] | 93 ± 11 | –
SSVKKYRPKYCGS [CCN1-H2] | – | αMI-domain binding of the cellulose-coupled peptide (αMI-domain [3]): bound the αMI-domain
RKLRSLWRR [RKLRSLWRR] | 2.5 ± 0.2 | –
TMKIIPFNRLTIG [P2-C] | 30 ± 2.5 | –
CC(C)C[C@H](NC(=O)[C@H](CC(C)C)NC(=O)[C@H](CCCNC(=N)N)NC(=O)[C@@H](N)CC(N)=O)C(=O)N[C@@H](CC(C)C)C(=O)N[C@H](C(=O)NCC(=O)O)[C@@H](C)O [NRLLLTG] | 110 ± 16 | –
LQLRFPRFV [LQLRFPRFV] | 10.5 ± 1.6 | –
QVLRIRKRA [QVLRIRKRA] | 8.4 ± 0.5 | –
YSMKKTTMKIIPFNRLTIG [P2] | – | αMI-domain binding of the cellulose-coupled peptide (αMI-domain [3]): bound the αMI-domain
GRLPMPW [GRLPMPW] | 36 ± 7 | –
ARLPIWF [ARLPIWF] | 17 ± 3 | –
LLGDFFRKSKEKIGKEFKRIVQRIKDFLRNLVPRTES [LL-37] | – | migration of macrophages from αMβ2-deficient mice [1]: did not induce migration; number of cells expressing the activation epitope compared with fMLP (αMβ2 on neutrophils; 10 μg/mL LL-37 versus fMLP 200 nM): slightly higher; expression of the CBRM1/5 activation epitope on neutrophils (αMβ2 on neutrophils; LL-37 0.5–10 μg/mL, 5 min at 22 °C, mAb CBRM1/5-Alexa 488, FACS): induced expression of the CBRM1/5 epitope in a concentration-dependent manner; chemotactic response of U937 cells (U937 monocytic cells): induced a chemotactic response; LL-37 concentrations at which migration occurred [4]: 0.1 to 2 µg/mL
